TRPC4 act: TRPC4 (mouse) channel activation. hit rate 0.49% among 310,000. Q9QUQ5. HEK293 TRPC4beta/mu-opioid, Fluo4 calcium fluorescence; hits give high values. B-score at 10 µM. AID 2237;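 active means B-score above 5 SD of library B-scores, and initial fluorescence ratio not above library mean plus 5 SD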;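 further: positive B-score marks a calcium rise read as TRPC4 activation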
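Technique: kinetic Fluo4 calcium fluorescence; Test system: TRPC4beta and mu-opioid receptor HEK293 stable cells; Measure: B-scored integrated calcium fluorescence ratio; Benchmarks: low control buffer alone, high control maximal DAMGO; Schedule: 45 min room-temperature Fluo4 loading, 110 s read.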
TRPC4 potent: allosterically enhances the mouse TRPC4 cation channel; Q9QUQ5; HEK293 TRPC4beta/mu-opioid, DAMGO EC20, Fluo-4 Ca2+ flux; hits give high values; B-score at 10 µM; hit rate 0.42% among 310,000; AID 2227;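 active means B-score of calcium response area above 5 SD of library B-scores, with initial fluorescence ratio within 5 SD of library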;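 further: B-score of integrated fluorescence ratio over time as area under calcium response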
TRPC6 inh: inhibitors of mouse TRPC6 channel. Q61143. HEK293-TRPC6, membrane potential dye, ACh-evoked depolarization; hits give low values. B-score at 10 µM. hit rate 1.1% among 310,000. AID 2553;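 active means B-score under library mean minus 3 SD, initial fluorescence not abnormally high, positive integrated signal ratio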;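 further: B-score derived from integrated fluorescence ratio over the kinetic read; more negative B-score means stronger inhibition of depolarization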
Target sequence (Q61143 whole entry, looked up): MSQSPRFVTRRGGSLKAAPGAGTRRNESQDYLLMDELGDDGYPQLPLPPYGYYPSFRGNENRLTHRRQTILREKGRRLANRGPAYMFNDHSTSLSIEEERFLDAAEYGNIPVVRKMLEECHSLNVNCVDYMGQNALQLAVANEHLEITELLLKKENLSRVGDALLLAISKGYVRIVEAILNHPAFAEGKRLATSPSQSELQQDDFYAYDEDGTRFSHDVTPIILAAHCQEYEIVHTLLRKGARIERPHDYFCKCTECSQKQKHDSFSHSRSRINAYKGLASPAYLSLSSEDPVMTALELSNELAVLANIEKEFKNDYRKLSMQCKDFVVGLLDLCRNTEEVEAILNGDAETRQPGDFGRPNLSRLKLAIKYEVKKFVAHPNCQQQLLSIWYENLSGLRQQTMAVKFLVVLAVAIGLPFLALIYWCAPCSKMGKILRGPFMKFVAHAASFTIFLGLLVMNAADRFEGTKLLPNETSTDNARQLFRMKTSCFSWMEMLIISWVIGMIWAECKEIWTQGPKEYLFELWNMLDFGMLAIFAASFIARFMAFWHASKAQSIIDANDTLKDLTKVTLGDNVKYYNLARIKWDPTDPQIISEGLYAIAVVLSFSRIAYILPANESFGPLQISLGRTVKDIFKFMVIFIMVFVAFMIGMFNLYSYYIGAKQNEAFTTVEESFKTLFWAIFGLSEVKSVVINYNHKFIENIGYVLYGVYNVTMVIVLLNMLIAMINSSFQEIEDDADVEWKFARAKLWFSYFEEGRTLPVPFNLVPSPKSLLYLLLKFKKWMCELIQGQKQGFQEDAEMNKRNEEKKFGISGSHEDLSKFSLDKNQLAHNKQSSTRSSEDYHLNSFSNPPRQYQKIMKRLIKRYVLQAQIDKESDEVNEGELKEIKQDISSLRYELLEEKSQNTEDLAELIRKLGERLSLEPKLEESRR
TRPC6 act: activators of mouse TRPC6 channel. Q61143. HEK293-TRPC6 membrane potential dye fluorescence; hits give high values. B-score at 10 µM. hit rate 0.13% among 310,000. AID 2550;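 active means B-score of the integrated fluorescence ratio above library mean plus 3 SD, and starting fluorescence ratio within library mean plus 5 SD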;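 further: higher score means more depolarization so channel activation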
TRPC4 inh: TRPC4 (mouse) channel inhibition | HEK293 TRPC4beta/mu-opioid, DAMGO-evoked Fluo4 calcium flux; hits give low values | B-score at 10 µM | hit rate 0.39% among 300,000 | AID 2247;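 active means B-score over 3 SD under the library average, no early fluorescence shift, positive overall ratio signal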
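Material: HEK293 cells with stable TRPC4beta plus mu-opioid receptor expression / Probe or stimulus: DAMGO in two steps, submaximal then maximal / Compound: single concentration per test compound / Technique: kinetic Fluo4 fluorescence imaging of calcium influx / Read-out: per-well B score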
TRPC4 spec 2: second selectivity test of TRPC6 inhibitors: effect on mouse TRPC4 | shares compounds with TRPC6 inh | HEK293 TRPC4/MOR, membrane potential dye fluorescence; channel activated by saturating DAMGO dose | inhibition, % at 10 µM | hit rate 42% among 920 | AID 2776;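 active means compounds whose fluorescence signal differed from control wells by over 3 SD, either direction, in both duplicate plates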
TRPC4 spec: mouse TRPC4 off-target activity of TRPC6 inhibitors; shares compounds with TRPC6 inh; HEK293 TRPC4/mu-opioid, membrane potential fluorescence; activity change, negative = inhibition, % at 10 µM; hit rate 61% among 920; AID 2777;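 active means rise or fall in signal beyond 3 SD of buffer-only wells in both replicate plates, either sign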;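 further: integrated kinetic ratio of fluorescence range over baseline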
HEK293 MPD ctr 2-1: second counter-screen for TRPC6 inhibitors: parental HEK293 cells; shares compounds with TRPC6 inh; parental HEK293 membrane potential dye fluorescence; maximal acetylcholine challenge after compound addition; signal change vs control, % at 10 µM; hit rate 31% among 920; AID 2779;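 active means membrane potential signal moving either way by over 3 SD of the maximum-effect control, in both duplicate plates, meaning non-specific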
HEK293 MPD ctr-1: counter-screen for TRPC6 inhibitors: effect in parental HEK293 cells | shares compounds with TRPC6 inh | hit rate 60% among 920 | AID 2780 | parental HEK293 membrane potential dye fluorescence | membrane potential signal change, % at 10 µM;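 active means membrane potential signal shifting up or down by more than 3 SD of buffer-only wells, on both duplicate plates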
HEK293 MPD ctr-2: counter-screen for TRPC6 modulators: effect in parental HEK293 cells. shares compounds with TRPC6 inh. membrane potential dye fluorescence. membrane potential signal change, % at 10 µM. hit rate 51% among 2,400. AID 488924;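 active means membrane potential signal moves up or down beyond 5 SD from buffer-only wells, on both duplicate plates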
HEK293 MPD ctr 2-2: second check of TRPC6 modulator effects in parental HEK293 cells. shares compounds with TRPC6 inh. membrane potential dye fluorescence; after compound, maximal acetylcholine stimulation. inhibition, % at 10 µM. hit rate 14% among 2,400;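 active means membrane potential signal drops by more than 5 SD from the mean control signal, in both duplicate plates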;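 further: plate controls were acetylcholine ECmax control wells for no effect and buffer only wells for full effect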
TRPC4 ctr mod: tests whether TRPC6 modulators also affect mouse TRPC4. percent change from control (negative = decrease, positive = increase), % at 10 µM. hit rate 69% among 2,400. shares compounds with TRPC6 inh. HEK293 TRPC4/mu-opioid, membrane potential fluorescence;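 active means membrane potential signal moved up or down beyond 5 SD of buffer control wells, in both duplicate plates, actives on both sides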;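 further: plate controls were assay buffer wells for no effect and DAMGO maximal-effect wells for full effect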
TRPC4/MOR inh 2: mouse TRPC4 off-target activity of TRPC6 modulators, second screen. shares compounds with TRPC6 inh. HEK293 TRPC4/mu-opioid, membrane potential dye fluorescence; stimulated with maximal-effect DAMGO. inhibition, % at 10 µM. hit rate 55% among 2,400;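 active means drop in membrane potential signal beyond 5 SD of the control wells in both duplicate plates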;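 further: TRPC4 counter screen for TRPC6 hits run under conditions tuned for TRPC6 not TRPC4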
TRPC6 inh conf: mouse TRPC6 inhibitor confirmation; shares compounds with TRPC6 inh; HEK293-TRPC6, membrane potential dye, ACh-evoked depolarization; inhibition, % at 10 µM; hit rate 43% among 3,300; AID 488960;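 active means fluorescence ratio falls more than 5 SD below the full-stimulation control mean, in both duplicate runs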;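 further: integrated fluorescence ratio of peak minus minimum over baseline after agonist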
TRPC6 act conf: mouse TRPC6 activator confirmation; shares compounds with TRPC6 inh; HEK293-TRPC6 membrane potential dye fluorescence, FDSS; activation, % at 10 µM; hit rate 11% among 2,800;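 active means ratio signal rise beyond 5 SD above unstimulated control wells' mean, seen in both duplicate runs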;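 further: plate controls were buffer EC0 wells for no effect and acetylcholine ECmax response for full effect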
An asterisk follows results filed as active; i = inactive; / = no result shown; ! = not active in a repeat. Hits are enriched below; roughly 2.3% of the tested compounds scored in any of these assays.

SMILES	TRPC4 act	TRPC4 potent	TRPC6 inh	TRPC6 act	TRPC4 inh	HEK293 MPD ctr-2	HEK293 MPD ctr 2-2	TRPC4 ctr mod	TRPC4/MOR inh 2	TRPC6 inh conf	TRPC6 act conf	others
O=C(CN1CCOCC1)Nc1c2c(nc3ccccc13)N(Cc1ccccc1)CC2	i	i	i	i	i	/	/	/	/	/	/
CCc1nn2c(=O)cc(COc3ccc(/C=C4\C(=N)N5N=C(C)SC5=NC4=O)cc3)nc2s1	i	i	i	13.2*	i	228.0%*	i	40.5%*	i	i	88.0%*
C=CCOc1c(CNC2CCCC2)cc(Cl)cc1OC	i	i	-5.42*	i	-6*	431.0%*	151.0%*	99.0%*	90.5%*	95.0%*	/
CS(=O)(=O)N(Cc1ccccc1Cl)c1ccc(C(=O)NCc2ccccn2)cc1	i	i	i	i	i	/	/	/	/	/	/
CC1=C(C(=O)OC(C)C)C(c2ccccc2)NC(=S)N1C (stereo not given)	i	i	i	i	i	/	/	/	/	/	/
COc1ccc(OCC(O)COc2ccc(OC)cc2)cc1	i	i	-6.37*	i	i	i	i	i	i	66.0%*	/
c1ccc(Nc2nc(NCc3ccco3)c3ccccc3n2)cc1	i	i	i	i	i	/	/	/	/	/	/
CCCc1cc(NCCN(C)C)n2c(nc3ccccc32)c1C#N	i	i	i	i	i	/	/	/	/	/	/
CC(NC(=O)Nc1nnc(C(F)(F)F)s1)(C(F)(F)F)C(F)(F)F	i	i	-7.3*	i	i	/	/	/	/	87.0%*	/	TRPC4 spec 2=57.0%*;TRPC4 spec=50.7%*;HEK293 MPD ctr 2-1=i;HEK293 MPD ctr-1=30.4%*
O=C(/C=C/c1ccc2c(c1)OCO2)Nc1c(C(=O)O)[nH]c2ccccc12	i	i	i	14.5*	i	i	i	16.0%*	i	i	54.0%*
C[n+]1c2n(c3ccccc31)N=C(c1ccccc1)CS2	i	i	-5.16*!	i	i	-159.0%*	i	-26.0%*	49.5%*	i	i
CN(C)CCN(Cc1ccco1)C(=O)c1cc2c(Cl)nc3ccccc3c2s1	i	i	-5.17*	i	i	i	i	i	i	i	i
CCOc1ccc(CSC(=N)N)cc1	i	i	i	i	i	/	/	/	/	/	/
CN1CCN(c2ccc(C(=O)c3ccc(Br)cc3)cc2[N+](=O)[O-])CC1	i	i	-5.94*	i	i	i	i	-13.0%*	43.0%*	i	i
OCCNc1nc(Nc2ccccc2)nc2ccccc12	i	i	-9.64*	i	i	/	/	/	/	69.4%*	i	TRPC4 spec 2=32.5%*;TRPC4 spec=-21.7%*;HEK293 MPD ctr 2-1=i;HEK293 MPD ctr-1=-224.5%*
CCOc1cc(C)c(S(=O)(=O)NCCCn2ccnc2)cc1C	i	i	i	i	i	/	/	/	/	/	/
Cc1cccc(NC(=O)CCNS(=O)(=O)c2ccc(Cl)cc2)c1	i	i	-5.09*	i	i	i	i	i	i	i	i
CCN(CC)CC#CCC(O)(c1ccccc1)C1CCCCC1 (stereo not given)	i	i	i	i	i	/	/	/	/	/	/
C=CCNC(=O)c1ccc([N+](=O)[O-])c(Cl)c1	i	i	i	i	i	/	/	/	/	/	/
O=C(Nc1ccccc1)C1CC(=O)N(Cc2ccccc2)C1 (stereo not given)	i	i	i	i	i	/	/	/	/	/	/
O=C1c2ccccc2C(=O)c2c1ccc1c(=O)n(C3CCCCC3)[nH]c21	i	i	-5.06*	i	i	-93.5%*	i	-20.0%*	i	i	i
CS(=O)(=O)N(Cc1cccc(CN(C(C(=O)O)c2ccccc2)S(C)(=O)=O)c1)C(C(=O)O)c1ccccc1 (stereo not given)	i	i	-8.73*	i	i	/	/	/	/	i	i	TRPC4 spec 2=i;TRPC4 spec=i;HEK293 MPD ctr 2-1=i;HEK293 MPD ctr-1=i
Cc1ccc(-c2nnn(CC(=O)N(CCO)C(C(=O)NC3CCCC3)c3ccc(F)cc3)n2)o1 (stereo not given)	i	i	i	i	i	/	/	/	/	/	/
Cc1cc(NC(=O)CSc2ccc3nnc(-c4cccs4)n3n2)no1	i	i	-5.3*	i	i	-159.0%*	i	-35.5%*	i	i	i
Cc1c(F)cccc1NS(=O)(=O)c1ccc2c(c1)c(=O)n(C)c(=O)n2C	i	i	i	i	i	/	/	/	/	/	/
CCOC(CNC(=O)CN1C(=O)COc2ccc(S(=O)(=O)N3CCOCC3)cc21)OCC	i	i	-5.23*	i	i	i	i	i	i	i	i
CN1CCN(c2ccccc2NC(=O)c2ccc(N3CCCC3)c([N+](=O)[O-])c2)CC1	i	i	-10.5*	i	i	-108.5%*	i	-29.5%*	82.0%*	58.0%*	i
COc1ccc(-n2c(-c3ccccc3)cc3c2CCCC3=O)cc1	i	i	i	i	i	/	/	/	/	/	/
O=C(c1ccc(Cn2cc(Cl)cn2)o1)N1CCN(Cc2ccc3c(c2)OCO3)CC1	i	i	-5.65*	i	i	98.0%*	i	18.5%*	i	40.0%*	/
COc1ccc(OCCNC(=O)c2ccc(C)cc2)cc1	i	i	i	i	i	/	/	/	/	/	/
